Measurements from ChEMBL document CHEMBL5104204, “Synthesis and in vitro anticancer evaluation of novel flavonoid-based amide derivatives as regulators of the PI3K/AKT signal pathway for TNBC treatment” (RSC Med Chem, 2022).

Legend:
MDA-MB-231 [1] = test: Induction of apoptosis in human MDA-MB-231 cells assessed as viable cells at 1.76 uM incubated for 48 hrs AnnexinV/ propidium iodide staining based flow cytometry (Rvb= 99.02%); assay type: functional; conditions: read-out: Activity
MDA-MB-231 [2] = test: Inhibition of colony formation in human MDA-MB-231 cells assessed as decrease in size of colony forming cells at 1.76 uM incubated upto 72 hrs by crystal violet staining based assay; assay type: functional, cell-based; conditions: TDE = time-dependent effect
Outline: (§1)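 Colony formation, MDA-MB-231: 800 cells/well, three replicate wells per group, grown 5–7 days at 37 °C, 5% CO2 until 30–50-cell clusters formed. Drug then added for 24, 48 or 72 h. Washed with cold PBS, fixed in 4% paraformaldehyde 30 min, stained with 0.5% crystal violet, imaged, colonies counted; n = 3.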

MDA-MB-231 [3] = test: Induction of apoptosis in human MDA-MB-231 cells assessed as half-moon, loop and ellipse shaped fragment formation at 0.88 to 3.52 uM incubated for 48 hrs by Hoechst 33258 staining based fluorescence microscopic analysis; assay type: functional, cell-based; conditions: dose 0.88-3.52 µM, DDE = dose-dependent effect
Outline: (§2)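 MDA-MB-231 seeded at 2×10^5–3×10^5 per well and incubated overnight (37 °C, 5% CO2). Exposed to compound for 48 h. Fixed in methanol 30 min, then stained with Hoechst 33258 for 30 min at room temperature in the dark. Nuclear morphology scored by fluorescence microscopy; n = 3, mean ± SD.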

MDA-MB-231 [4] = test: Inhibition of PI3K/AKT signalling pathway in human MDA-MB-231 cells assessed as decrease in phosphorylated PI3K level at 1 to 10 uM incubated for 48 hrs by western blot analysis; assay type: cell-based; conditions: dose 1-10 µM, DDE = dose-dependent effect
Outline: (§3)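 MDA-MB-231 treated at 1, 5 and 10 μM at 37 °C, then lysed in RIPA/PMSF for 30 min at 0 °C and cleared at 14 000 × g, 4 °C. Protein quantified by BCA; 40 μg resolved by SDS-PAGE and transferred to PVDF. Blocked in 5% skim milk, primary antibody overnight at 4 °C, secondary 2 h at room temperature, chemiluminescent imaging.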

MDA-MB-231 [5] = test: Induction of cell cycle arrest in human MDA-MB-231 cells assessed as decrease in S phase at 0.88 to 3.52 uM incubated for 48 hrs by flow cytometry; assay type: functional, cell-based; conditions: dose 0.88-3.52 µM, DDE = dose-dependent effect
Outline: (§4)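 Cell cycle of MDA-MB-231 after 48 h exposure: trypsinised and washed in PBS, about 1×10^6 cells/mL. Fixed overnight in pre-cooled 70% ethanol at 4 °C, then resuspended in PBS and filtered through 200-mesh nylon. Flow cytometry with 488 nm excitation gave G0/G1, S and G2/M percentages; n = 3, mean ± SD.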

MDA-MB-231 [6] = test: Inhibition of colony formation in human MDA-MB-231 cells assessed as decrease in number of colony forming cells at 0.44 to 3.52 incubated for 48 hrs by crystal violet staining based assay; assay type: functional, cell-based; conditions: DDE = dose-dependent effect; outline: as §1
MDA-MB-231 [7] = test: Inhibition of colony formation in human MDA-MB-231 cells assessed as decrease in number of colony forming cells at 1.76 uM incubated upto 72 hrs by crystal violet staining based assay; assay type: functional, cell-based; conditions: TDE = time-dependent effect; outline: as §1
MDA-MB-231 [8] = test: Induction of apoptosis in human MDA-MB-231 cells assessed as necrotic cells at 2.2 uM incubated for 48 hrs AnnexinV/ propidium iodide staining based flow cytometry (Rvb= 0.54%); assay type: functional
MDA-MB-231 [9] = test: Induction of cell cycle arrest in human MDA-MB-231 cells assessed as increase in accumulation at G0/G1 phase at 0.88 to 3.52 uM incubated for 48 hrs by flow cytometry; assay type: functional, cell-based; conditions: dose 0.88-3.52 µM, DDE = dose-dependent effect; outline: as §4
MDA-MB-231 [10] = test: Induction of apoptosis in human MDA-MB-231 cells assessed as viable cells at 7.04 uM incubated for 48 hrs AnnexinV/ propidium iodide staining based flow cytometry (Rvb= 99.02%); assay type: functional; conditions: read-out: Activity
MDA-MB-231 [11] = test: Induction of apoptosis in human MDA-MB-231 cells assessed as late apoptotic cells at 0.88 uM incubated for 48 hrs AnnexinV/ propidium iodide staining based flow cytometry (Rvb= 0.40%); assay type: functional
A549 = test: Antitumor activity against human A549 cells assessed as inhibit cell proliferation incubated for 72 hrs by CCK-8 assay; assay type: functional, cell-based; conditions: A549, 72 h
Outline: (§5)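 CCK8 viability readout. Culture media: HCC1937, A549, HeLa and GTL-16 in RPMI 1640; MDA-MB-231, MCF-7 and HepG2 in high-glucose DMEM; all with 10% FBS and penicillin/streptomycin, 37 °C, 5% CO2. 4×10^3–6×10^3 cells/well, 24 h, then compounds in serum-free medium, 72 h at 37 °C. 10% CCK8, 2 h, OD 450/630 nm. Five wells per group; IC50 from inhibition rate; three independent experiments, mean ± SD.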

HepG2 = test: Antitumor activity against human HepG2 cells assessed as inhibit cell proliferation incubated for 72 hrs by CCK-8 assay; assay type: functional, cell-based; conditions: HepG2, 72 h; outline: as §5
MDA-MB-231 [12] = test: Induction of apoptosis in human MDA-MB-231 cells assessed as increase in apoptotic bodies at 0.88 to 3.52 uM incubated for 48 hrs by Hoechst 33258 staining based fluorescence microscopic analysis; assay type: functional, cell-based; conditions: dose 0.88-3.52 µM, DDE = dose-dependent effect; outline: as §2
MDA-MB-231 [13] = test: Antitumor activity against human MDA-MB-231 cells assessed as inhibit cell proliferation incubated for 72 hrs by CCK-8 assay; assay type: functional, cell-based; conditions: MDA-MB-231, 72 h; outline: as §5
MCF7 = test: Antitumor activity against human MCF7 cells assessed as inhibit cell proliferation incubated for 72 hrs by CCK-8 assay; assay type: functional, cell-based; conditions: MCF7, 72 h; outline: as §5
MDA-MB-231 [14] = test: Induction of apoptosis in human MDA-MB-231 cells assessed as necrotic cells at 7.04 uM incubated for 48 hrs AnnexinV/ propidium iodide staining based flow cytometry (Rvb= 0.54%); assay type: functional
MDA-MB-231 [15] = test: Induction of apoptosis in human MDA-MB-231 cells assessed as downregulation of Bcl-2 expression at 1 to 10 uM incubated for 48 hrs by western blot analysis; assay type: functional, cell-based; conditions: dose 1-10 µM, DDE = dose-dependent effect; outline: as §3
MDA-MB-231 [16] = test: Induction of apoptosis in human MDA-MB-231 cells assessed as necrotic cells at 3.52 uM incubated for 48 hrs AnnexinV/ propidium iodide staining based flow cytometry (Rvb= 0.54%); assay type: functional
MDA-MB-231 [17] = test: Induction of apoptosis in human MDA-MB-231 cells assessed as viable cells at 2.2 uM incubated for 48 hrs AnnexinV/ propidium iodide staining based flow cytometry (Rvb= 99.02%); assay type: functional; conditions: read-out: Activity
MDA-MB-231 [18] = test: Induction of apoptosis in human MDA-MB-231 cells assessed as late apoptotic cells at 1.76 uM incubated for 48 hrs AnnexinV/ propidium iodide staining based flow cytometry (Rvb= 0.40%); assay type: functional
GTL 16 cell line = test: Antitumor activity against human GTL 16 cell line assessed as inhibit cell proliferation incubated for 72 hrs by CCK-8 assay; assay type: functional, cell-based; conditions: GTL 16, 72 h; outline: as §5

For O=C(Nc1cccc(-c2oc3cc(-c4ccc(F)cc4)ccc3c(=O)c2O)c1)c1ccc(Cl)nc1, the viability at 1.76 µM (MDA-MB-231 [1]) was 45.8%, the inhibition (MDA-MB-231 [2]) was “Tde” and the Activity (MDA-MB-231 [3]) was “Dde”. The inhibition (MDA-MB-231 [4]) was “Dde”, the Activity (MDA-MB-231 [5]) was “Dde” and the inhibition (MDA-MB-231 [6]) was “Dde”. The inhibition (MDA-MB-231 [7]) was “Tde”, the Activity (MDA-MB-231 [8]) was 1.53% and the Activity (MDA-MB-231 [9]) was “Dde”. It also gave a viability at 7.04 µM (MDA-MB-231 [10]) of 5.68%, an Activity (MDA-MB-231 [11]) of 23.54% and an IC50 (A549) of 3.58 µM. The IC50 (HepG2) was 4.61 µM, the Activity (MDA-MB-231 [12]) was “Dde” and the IC50 (MDA-MB-231 [13]) was 1.76 µM. For the same compound, the IC50 (MCF7) was 2.89 µM, the Activity (MDA-MB-231 [14]) was 1.92% and the Activity (MDA-MB-231 [15]) was “Dde”. The Activity (MDA-MB-231 [16]) was 2.1%, the viability at 2.2 µM (MDA-MB-231 [17]) was 29.8% and the Activity (MDA-MB-231 [18]) was 49.45%. For the same compound, the IC50 (GTL 16 cell line) was 7.52 µM.
